Results on 14 compounds are retold here after ChEMBL document CHEMBL1641392, “Triterpenes from Garcia parviflora. Cytotoxic evaluation of natural and semisynthetic friedelanes” (J Nat Prod, 2010).

Format in all cases: functional, cell-based
Assay [1] has as its system K562. As to the kind of experiment: Cytotoxicity against human K562 cells after 48 hrs by sulforhodamine B assay. The method in brief:
(§1)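 Cells (NCI source) in RPMI-1640 with 10% FBS and antibiotics, 37 °C, 5% CO2. Seeded at 5 × 10^4 cells/mL (K562, MCF-7), 7.5 × 10^4 (U251, PC-3, SKLU-1), or 10 × 10^4 (HCT-15). After 24 h, DMSO-dissolved compounds added for 48 h. Fixed with cold TCA, stained with 0.4% SRB, Tris-extracted, read at 515 nm. IC50 from linear regression of dose-response curves.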
(In general: The SRB assay estimates cell density from bound dye.)

For assay [2], the system named is MCF7. As to the kind of experiment: Cytotoxicity against human MCF7 cells after 48 hrs by sulforhodamine B assay. The method in brief:
as §1

The subject of assay [3] is PC-3. As to the kind of experiment: Cytotoxicity against human PC3 cells after 48 hrs by sulforhodamine B assay. In a few lines:
as §1

Assay [4] relates to SK-LU-1. As to the kind of experiment: Cytotoxicity against human SK-LU-1 cells after 48 hrs by sulforhodamine B assay. The method in brief:
as §1

The test system of assay [5] is U-251. Kind of assay: Cytotoxicity against human U251 cells after 48 hrs by sulforhodamine B assay. The note with it: U-251, 48 h. The method in brief: as §1
Assay [6] relates to HCT-15. As to the kind of experiment: Cytotoxicity against human HCT15 cells after 48 hrs by sulforhodamine B assay. The note with it: HCT-15, 48 h. In a few lines: as §1

Each structure is given as a SMILES string. pIC50: −log10 of the molar value.

As for `CC(=O)O[C@H]1C[C@@H](O)[C@@H]2[C@](C)(CC[C@H]3[C@@]2(C)CC[C@@]2(C)[C@@H]4CC(C)(C)CC[C@]4(C)CC[C@]32C)[C@H]1C`, the Activity entry in assay [1], in assay [2], in assay [3] and in assay [4] was “Not toxic” each time.
With `C[C@H]1C(=O)C=C[C@@H]2[C@]1(C)CC[C@H]1[C@@]2(C)CC[C@@]2(C)[C@@H]3CC(C)(C)CC[C@]3(C)CC[C@]12C`, the Activity result in assay [1], in assay [2], in assay [3] and in assay [4] was “Not toxic” in each case.
Take `CC(=O)O[C@H]1C[C@@H](OC(C)=O)[C@@H]2[C@](C)(CC[C@H]3[C@@]2(C)CC[C@@]2(C)[C@@H]4CC(C)(C)CC[C@]4(C)CC[C@]32C)[C@H]1C`: the Activity result in assay [1], in assay [2], in assay [3] and in assay [4] was “Not toxic” in each case.
With `C[C@H]1OC(=O)C[C@@H](O)[C@@H]2[C@]1(C)CC[C@H]1[C@@]2(C)CC[C@@]2(C)[C@@H]3CC(C)(C)CC[C@]3(C)CC[C@]12C`, the Activity result in assay [1], in assay [2], in assay [3] and in assay [4] was “Not toxic” each time.
What is called pIC50 is the negative decadic logarithm of the IC50, by convention in mol/L. For the compound `C[C@H]1[C@@H](O)C[C@@H](O)[C@@H]2[C@]1(C)CC[C@H]1[C@@]2(C)CC[C@@]2(C)[C@@H]3CC(C)(C)CC[C@]3(C)CC[C@]12C`, the Activity result in assay [1], in assay [2], in assay [3] and in assay [4] was “Not toxic” in each case. For the same compound, the negative-log IC50 (pIC50) in assay [5] was 4.64.
For the compound `C[C@H]1/C(=N/O)C[C@@H](O)[C@@H]2[C@]1(C)CC[C@H]1[C@@]2(C)CC[C@@]2(C)[C@@H]3CC(C)(C)CC[C@]3(C)CC[C@]12C`, the Activity result in assay [1], in assay [2], in assay [3] and in assay [4] was “Not toxic” throughout.
On to `C[C@H]1C(=O)C[C@@H](O)[C@@H]2[C@]1(C)CC[C@H]1[C@@]2(C)CC[C@@]2(C)[C@@H]3CC(C)(C)CC[C@]3(C)CC[C@]12C`, for which the Activity entry in assay [1], in assay [2], in assay [3] and in assay [4] was “Not toxic” each time.
As for `CC1(C)CC[C@]2(C)CC[C@]3(C)[C@H]4CC[C@@]5(C)[C@@H](CC[C@H](O)[C@@H]5C(=O)O)[C@]4(C)CC[C@@]3(C)[C@@H]2C1`, the Activity entry in assay [1], in assay [2], in assay [3] and in assay [4] was “Not toxic” throughout.
For the compound `C[C@H]1OC(=O)CC[C@@H]2[C@]1(C)CC[C@H]1[C@@]2(C)CC[C@@]2(C)[C@@H]3CC(C)(C)CC[C@]3(C)CC[C@]12C` [FRIEDELIN-3,4-LACTONE], the Activity entry in assay [1], in assay [2], in assay [3] and in assay [4] was “Not toxic” in each case. This compound also gave a pIC50 in assay [5] of 4.77.
In the case of `CC(=O)O[C@H]1CC[C@]2(C)[C@H]3CC[C@]4(C)C(=CC[C@@]5(C(=O)O)CCC(C)(C)C[C@H]54)[C@]3(C)CC[C@H]2C1(C)C` [ACETYL ALEURITOLIC ACID], the Activity result in assay [1], in assay [2], in assay [3] and in assay [4] was “Not toxic” in each case. Moreover, the negative logarithm of the IC50 (pIC50) in assay [5] was 5.08.
On to `C[C@H]1NC(=O)C[C@@H](O)[C@@H]2[C@]1(C)CC[C@H]1[C@@]2(C)CC[C@@]2(C)[C@@H]3CC(C)(C)CC[C@]3(C)CC[C@]12C`, for which the Activity result in assay [1], in assay [2], in assay [3] and in assay [4] was “Not toxic” throughout.
Take `CC1(C)CC[C@]2(C)CC[C@]3(C)[C@H]4CC[C@@]5(C)[C@@H](C=CC(=O)[C@@]5(C)O)[C@]4(C)CC[C@@]3(C)[C@@H]2C1`: the Activity result in assay [1], in assay [2], in assay [3] and in assay [4] was “Not toxic” in each case. The same compound gave a negative-log IC50 (pIC50) in assay [6] of 4.38.
With `C[C@H]1C(=O)CC(=O)[C@@H]2[C@]1(C)CC[C@H]1[C@@]2(C)CC[C@@]2(C)[C@@H]3CC(C)(C)CC[C@]3(C)CC[C@]12C`, the Activity entry in assay [1], in assay [2], in assay [3] and in assay [4] was “Not toxic” each time.
For the compound `C=C[C@@H]1[C@@](C)([C@@H](C)C(=O)O)CC[C@H]2[C@@]1(C)CC[C@@]1(C)[C@@H]3CC(C)(C)CC[C@]3(C)CC[C@]21C`, the Activity result in assay [1], in assay [2], in assay [3] and in assay [4] was “Not toxic” each time. The same compound gave a pIC50 in assay [5] of 4.43.
